Columns and labels:
LP-1 = assay: Antiproliferative activity against human LP-1 cells assessed as cell growth inhibition incubated for 6 days by celltiter-glo assay; type: functional; details: LP-1, 144 h, time 6 day
Method in brief: (§1)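 Cells seeded in 384-well plates at an optimized density and held 24 h. Day 0: treated in duplicate with a 20-point two-fold series (top dose ≤29 μM, ≤0.15% DMSO) and incubated 6 days. CellTiter-Glo luminescence read at Day 0 and Day 6. Four-parameter fit. gIC50 = midpoint of the growth window between DMSO and T0. Curves required ≥1.5 population doublings.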

T-24 = assay: Antiproliferative activity against human T24 cells assessed as cell growth inhibition incubated for 6 days by celltiter-glo assay; type: functional; details: T-24, 144 h, time 6 day; method in brief: as §1
HCC1143 = assay: Antiproliferative activity against human HCC1143 cells assessed as cell growth inhibition viability incubated for 6 days by celltiter-glo assay; type: functional; details: HCC1143, 144 h, time 6 day
Method in brief: (§2)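 Cells were seeded in 384-well plates and incubated 24 h, then treated in duplicate with a 20-point, 2-fold dilution series (top dose ≤29 μM, ≤0.15% DMSO) for 6 days. CellTiter-Glo luminescence was read on day 0 and day 6. A 4-parameter fit was used, and curves needed at least 1.5 population doublings. gIC50 is the midpoint of the growth window between DMSO and T0.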

JeKo-1 = assay: Antiproliferative activity against human JeKo-1 cells assessed as cell growth inhibition incubated for 6 days by celltiter-glo assay; type: functional; details: JeKo-1, 144 h, time 6 day; method in brief: as §1
SF-539 = assay: Antiproliferative activity against human SF-539 cells assessed as cell growth inhibition incubated for 6 days by celltiter-glo assay; type: functional; details: SF-539, 144 h, time 6 day; method in brief: as §1
SU-DHL-5 = assay: Antiproliferative activity against human SU-DHL-5 cells assessed as cell growth inhibition incubated for 6 days by celltiter-glo assay; type: functional; details: SU-DHL-5, 144 h, time 6 day; method in brief: as §1
SU-DHL-6 = assay: Antiproliferative activity against human SU-DHL-6 cells assessed as cell growth inhibition incubated for 6 days by celltiter-glo assay; type: functional; details: SU-DHL-6, 144 h, time 6 day; method in brief: as §1
WSUDLCL2 = assay: Antiproliferative activity against human WSUDLCL2 cells assessed as cell growth inhibition incubated for 6 days by celltiter-glo assay; type: functional; details: WSUDLCL2, 144 h, time 6 day; method in brief: as §1
SF-295 = assay: Antiproliferative activity against human SF-295 cells assessed as cell growth inhibition incubated for 6 days by celltiter-glo assay; type: functional; details: SF-295, 144 h, time 6 day; method in brief: as §1
U-87 MG = assay: Antiproliferative activity against human U-87 MG cells assessed as cell growth inhibition incubated for 6 days by celltiter-glo assay; type: functional, U-87MG ATCC; details: 144 h, time 6 day; method in brief: as §1
Maver1 = assay: Antiproliferative activity against human MAVER-1 cells assessed as cell growth inhibition incubated for 6 days by celltiter-glo assay; type: functional; details: Maver1, 144 h, time 6 day; method in brief: as §1
SU-DHL-8 = assay: Antiproliferative activity against human SU-DHL-8 cells assessed as cell growth inhibition incubated for 6 days by celltiter-glo assay; type: functional; details: SU-DHL-8, 144 h, time 6 day; method in brief: as §1
MDA-MB-468 = assay: Antiproliferative activity against human MDA-MB-468 cells assessed as cell growth inhibition incubated for 6 days by celltiter-glo assay; type: functional; details: MDA-MB-468, 144 h, time 6 day; method in brief: as §1
SU-DHL10 = assay: Antiproliferative activity against human SU-DHL-10 cells assessed as cell growth inhibition incubated for 6 days by celltiter-glo assay; type: functional; details: SU-DHL10, 144 h, time 6 day; method in brief: as §1
HCC1806 = assay: Antiproliferative activity against human HCC1806 cells assessed as cell growth inhibition incubated for 6 days by celltiter-glo assay; type: functional; details: HCC1806, 144 h, time 6 day; method in brief: as §2
SW780 = assay: Antiproliferative activity against human SW780 cells assessed as cell growth inhibition incubated for 6 days by celltiter-glo assay; type: functional; details: SW780, 144 h, time 6 day; method in brief: as §1
U-2940 = assay: Antiproliferative activity against human U-2940 cells assessed as cell growth inhibition incubated for 6 days by celltiter-glo assay; type: functional; details: U-2940, 144 h, time 6 day; method in brief: as §1
RL = assay: Antiproliferative activity against human RL cells assessed as cell growth inhibition incubated for 6 days by celltiter-glo assay; type: functional; details: 144 h, time 6 day; method in brief: as §1
HT-1376 = assay: Antiproliferative activity against human HT-1376 cells assessed as cell growth inhibition incubated for 6 days by celltiter-glo assay; type: functional; details: HT-1376, 144 h, time 6 day; method in brief: as §2
ZR-75-1 = assay: Antiproliferative activity against human ZR-75-1 cells assessed as cell growth inhibition incubated for 6 days by celltiter-glo assay; type: functional; details: ZR-75-1, 144 h, time 6 day; method in brief: as §1
[1] = Antiproliferative activity against human PER-704 cells assessed as cell growth inhibition incubated for 6 days by celltiter-glo assay; type: functional; details: PER-704, 144 h, time 6 day; method in brief: as §1
SK-BR-3 = assay: Antiproliferative activity against human SK-BR-3 cells assessed as cell growth inhibition incubated for 6 days by celltiter-glo assay; type: functional; details: SK-BR-3, 144 h, time 6 day; method in brief: as §1
Z-138 = assay: Antiproliferative activity against human Z138 cells assessed as cell growth inhibition incubated for 6 days by celltiter-glo assay; type: functional; details: Z-138, 144 h, time 6 day; method in brief: as §1
5637 = assay: Antiproliferative activity against human 5637 cells assessed as cell growth inhibition incubated for 6 days by celltiter-glo assay; type: functional; details: Homo sapiens, 5637, 144 h; time 6 day
Method in brief: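 Cells seeded in 384-well plates and held 24 h, then treated in duplicate with a 20-point two-fold dilution series (≤29 μM top dose, ≤0.15% DMSO) for 6 days. CellTiter-Glo luminescence read on Day 0 and Day 6. 4-parameter fit; curves QC'd for population doubling ≥1.5. gIC50 = concentration at the midpoint between the DMSO and T0 values.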

Rec1 = assay: Antiproliferative activity against human REC1 cells assessed as cell growth inhibition incubated for 6 days by celltiter-glo assay; type: functional; details: Rec1, 144 h, time 6 day; method in brief: as §1
MDA-MB-453 = assay: Antiproliferative activity against human MDA-MB-453 cells assessed as cell growth inhibition incubated for 6 days by celltiter-glo assay; type: functional; details: MDA-MB-453, 144 h, time 6 day; method in brief: as §1
WSU-NHL = assay: Antiproliferative activity against human WSU-NHL cells assessed as cell growth inhibition incubated for 6 days by celltiter-glo assay; type: functional; details: 144 h, time 6 day; method in brief: as §1
SU-DHL-16 = assay: Antiproliferative activity against human SU-DHL-16 cells assessed as cell growth inhibition incubated for 6 days by celltiter-glo assay; type: functional; details: SU-DHL-16, 144 h, time 6 day; method in brief: as §1
HCC70 = assay: Antiproliferative activity against human HCC70 cells assessed as cell growth inhibition incubated for 6 days by celltiter-glo assay; type: functional; details: HCC70, 144 h, time 6 day; method in brief: as §2
U2932 = assay: Antiproliferative activity against human U2932 cells assessed as cell growth inhibition incubated for 6 days by celltiter-glo assay; type: functional; details: U2932, 144 h, time 6 day; method in brief: as §1
[2] = Antiproliferative activity against human PER-403 cells assessed as cell growth inhibition incubated for 6 days by celltiter-glo assay; type: functional; details: PER-403, 144 h, time 6 day; method in brief: as §1
SU-DHL-2 = assay: Antiproliferative activity against human SUDHL2 cells assessed as cell growth inhibition incubated for 6 days by celltiter-glo assay; type: functional; details: SU-DHL-2, 144 h, time 6 day; method in brief: as §1
Pfeiffer = assay: Antiproliferative activity against human Pfeiffer cells assessed as cell growth inhibition incubated for 6 days by celltiter-glo assay; type: functional; details: 144 h, time 6 day; method in brief: as §1

Compound | GI50 (LP-1) [nM] | GI50 (T-24) [nM] | GI50 (HCC1143) [nM] | GI50 (JeKo-1) [nM] | GI50 (SF-539) [nM] | GI50 (SU-DHL-5) [nM] | GI50 (SU-DHL-6) [nM] | GI50 (WSUDLCL2) [nM] | GI50 (SF-295) [nM] | GI50 (U-87 MG) [nM] | GI50 (Maver1) [nM] | GI50 (SU-DHL-8) [nM] | GI50 (MDA-MB-468) [nM] | GI50 (SU-DHL10) [nM] | GI50 (HCC1806) [nM] | GI50 (SW780) [nM] | GI50 (U-2940) [nM] | GI50 (RL) [nM] | GI50 (HT-1376) [nM] | GI50 (ZR-75-1) [nM] | further results
CC(=O)N1CCC(Nc2cc(C(=O)NC[C@H](O)CN3CCc4ccccc4C3)ncn2)CC1 [PEMRAMETOSTAT] | 1940 | 765 | 246 | 5400 | 61 | 28 | 4 | 82 | 24700 | 40 | 85 | 53 | 57 | 54 | 98 | 290 | 10200 | 14 | 17600 | 11000 | GI50 [1]: 658 nM; GI50 (SK-BR-3): 73 nM; GI50 (Z-138): 4 nM; GI50 5637: 69 nM; GI50 (Rec1): 2110 nM; GI50 (MDA-MB-453): 29 nM; GI50 (WSU-NHL): 8 nM; GI50 (SU-DHL-16): 99 nM; GI50 (HCC70): 130 nM; GI50 (U2932): 53 nM; GI50 [2]: 38 nM; GI50 (SU-DHL-2): 28 nM; GI50 (Pfeiffer): 421 nM
O=C(NC[C@H](O)CN1CCc2ccccc2C1)c1ccnc(NC2CCC2)c1 | 975 | 650 | 509 | 6190 | 75 | 132 | 13 | 651 | 9840 | 127 | 133 | 1220 | 585 | 495 | 261 | 451 | 2350 | 1430 | 13100 | 2620 | GI50 [1]: 375 nM; GI50 (SK-BR-3): 131 nM; GI50 (Z-138): 14 nM; GI50 5637: 143 nM; GI50 (Rec1): 1990 nM; GI50 (MDA-MB-453): 343 nM; GI50 (WSU-NHL): 76 nM; GI50 (SU-DHL-16): 124 nM; GI50 (HCC70): 522 nM; GI50 (U2932): 336 nM; GI50 [2]: 29 nM; GI50 (SU-DHL-2): 86 nM; GI50 (Pfeiffer): 352 nM

Reference: ChEMBL document CHEMBL5653630, “Activation of the p53-MDM4 regulatory axis defines the anti-tumour response to PRMT5 inhibition through its role in regulating cellular splicing” (Sci Rep, 2018)
